Screening data: PubChem BioAssay, several laboratories
MBD2 DNA inh: inhibitors of human MBD2 binding to methylated oligonucleotide; Q9UBB5; TR-FRET; inhibition, % at 4.4 µM; 0.31% of 370,000 active; AID 686964; in the data active = inhibition above about 13%
Target sequence (Q9UBB5 whole entry, looked up): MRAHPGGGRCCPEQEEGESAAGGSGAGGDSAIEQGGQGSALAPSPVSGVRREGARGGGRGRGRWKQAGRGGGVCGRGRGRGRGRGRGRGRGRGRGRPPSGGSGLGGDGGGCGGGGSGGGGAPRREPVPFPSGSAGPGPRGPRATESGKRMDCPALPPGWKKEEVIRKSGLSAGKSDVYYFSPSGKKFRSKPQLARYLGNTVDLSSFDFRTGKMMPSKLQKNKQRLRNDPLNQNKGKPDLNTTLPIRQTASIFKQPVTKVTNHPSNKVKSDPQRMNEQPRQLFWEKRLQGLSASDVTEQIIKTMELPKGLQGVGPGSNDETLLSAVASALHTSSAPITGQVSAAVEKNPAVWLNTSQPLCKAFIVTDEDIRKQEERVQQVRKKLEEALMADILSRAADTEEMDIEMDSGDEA
SUMO1-SIM PPI: modulators of human SUMO1-mediated protein-protein interactions | inhibition, % at 20 µM | SUMO1 binding to a labelled peptide, TR-FRET, 1 h | 0.33% of 360,000 active | P63165; in the data active = inhibition above about 37%
Target sequence (P63165 whole entry, looked up): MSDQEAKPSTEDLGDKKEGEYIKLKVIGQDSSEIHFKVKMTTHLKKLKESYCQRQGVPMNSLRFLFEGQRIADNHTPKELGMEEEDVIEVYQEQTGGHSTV
HCV NS3 hel inh: inhibitors of Hepatitis C virus NS3 helicase; AID 1800; 0.56% of 290,000 active; NS3 helicase DNA unwinding, Cy5 molecular beacon fluorescence; inhibition, % at 10.9 µM;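 active = inhibition above the mean of all tested compounds plus 3 SD, set per campaign, cut at about 35% in these data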;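 also: 0% = DMSO wells and 100% = thioflavine S control wells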
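System: Hepatitis C virus NS3 helicase domain fragment enzyme | Reagent: Annealed dual-labelled DNA beacon duplex, ATP-started | Compound dosing: 10.9 µM single point, 0.8% DMSO | Incubation: 1 h reaction at 25 °C, ATP-initiated | Technique: Cy5 fluorescence | Evaluation: Percent inhibition from t60/t0 fluorescence ratio | Benchmarks: Low DMSO, high thioflavine S at 110 µM | Replication: Singlicate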
Pemphigus Ab inh: inhibitors of pemphigus antibody binding to human desmoglein-3. DSG3-coupled beads, scFv-anti-DSG3-GFP binding, flow cytometry; active compounds read low. binding (percent of control), % at 10 µM. 0.48% of 310,000 active;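 active = binding more than 3 SD below its plate's average and above zero; inconclusive = below that plate limit but binding exactly zero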;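 also: hits lower antibody fragment binding to DSG3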
DNMT1 block: inhibitors of human DNMT1 | inhibition (reported as % activation of signal), % at 10 µM | 0.83% of 360,000 active | DNMT1 molecular beacon, Hinp1I cleavage, fluorescence | AID 588458; in the data active = inhibition above about 50%
UHRF1 MBD2 ctr: blocks human UHRF1 binding to methylated DNA; Q96T88; UHRF1 binding to methylated oligo, TR-FRET; inhibition, % at 4.4 µM; 0.75% of 370,000 active; in the data active = inhibition above about 21%;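 also: UHRF1 SRA domain binding a hemimethylated CpG hairpin DNA probe; 0% = median of test compound wells and 100% = reference inhibitor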
DNMT1 confirm: confirmation of human DNMT1 inhibitors; shares compounds with DNMT1 block; DNMT1 molecular beacon HinP1I cleavage, fluorescence; inhibition, % at 10 µM; 8% of 2,300 active;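 active = average inhibition of at least 30% in the single-concentration confirmation test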
Beacon interf: counter-screen for DNMT1 inhibitors: spectral interference; shares compounds with DNMT1 block; DNMT1 molecular beacon spectral interference counterscreen, fluorescence 485/520; activation (fluorescence interference), % at 10 µM; 1% of 2,300 active;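 active = activation of at least 30% at 10 µM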;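 also: DNMT1 catalytic domain with a HinP1I cleavage step and a FAM/dabcyl DNA beacon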
The depositor's hits bear a star; ? = inconclusive; · = not tested or not shown. Rows were chosen to be rich in hits. Some 2.5% of all compounds tested hit in one or more screens of this group.

SMILES	MBD2 DNA inh	SUMO1-SIM PPI	HCV NS3 hel inh	Pemphigus Ab inh	DNMT1 block	UHRF1 MBD2 ctr	DNMT1 confirm	Beacon interf
CC1=NOC(=O)/C1=C\c1ccc(-c2ccc(Br)cc2C(=O)O)o1	-5	21	29	102	34	5	·	·
O=c1[nH]nc(-c2ccccc2)cc1-c1ccccc1	4	-14	·	109	1	0	·	·
Cc1ccc(-n2nc3ccc(NC(=O)c4cccc([N+](=O)[O-])c4C)cc3n2)cc1	-2	-1	-10	91	63*	1	4	3
Cc1c(O)ccc2c(CN3CCOCC3)cc(=O)oc12	-6	-3	-1	98	0	-3	·	·
O=C(CCCNC(=O)c1ccc(Cl)cc1)Nc1ccc(Br)cc1	0	-1	-19	108	-1	-1	·	·
Cc1cccc(C)c1NC(=S)NCCc1ccc(O)c(O)c1	5	-1	-1	·	2	0	·	·
COc1cccc(C(=O)Nc2ccc(C(=O)c3ccncc3)cc2)c1	-1	-13	23	101	0	4	·	·
COCc1cc(N2CCCC2)nc(-c2ccccc2)n1	-5	3	0	102	-1	-1	·	·
Cc1nnn(-c2nonc2N)c1C(=O)N/N=C/c1ccccc1O	-3	3	-1	·	79*	1	12	-1
CC(=O)NC(c1cccc(F)c1)c1nc(-c2cccc(C(C)C)c2)cs1 (stereo not drawn)	1	9	·	·	5	0	·	·
N#Cc1ccccc1/C=N/Nc1nc(-c2ccccc2)c2cc(Cl)ccc2n1	2	-6	0	68	66*	-2	4	-3
CC(=O)c1ccc(NC(=S)N2CCN(CCN3C(=O)c4cccc5cccc(c45)C3=O)CC2)cc1	7	-2	5	105	55*	2	1	-3
CC(=O)c1cccc(NC(=O)CN2C(=O)C3C4C=CC(C4)C3C2=O)c1 (stereo not drawn)	-3	-2	12	104	50*	1	1	1
Clc1ccc(-c2cc(CN3CCOCC3)no2)cc1	-1	-2	-4	99	0	-3	·	·
CC(C(=O)NCc1ccc2c(c1)OCO2)N1c2cccc3cccc(c23)S1(=O)=O (stereo not drawn)	0	-11	6	68	-6	1	·	·
O=C(Cc1cccs1)N(Cc1cccs1)C1(C(=O)NC2CCCCC2)CCCCC1	3	-4	5	·	0	-3	·	·
CC(=O)OC[C@H]1O[C@@H](n2ncc(=O)[nH]c2=O)[C@H](OC(C)=O)[C@@H]1OC(C)=O	·	1	1	·	2	·	·	·
O=C1/C(=C/c2ccco2)SC(=S)N1CC1CCCO1 (stereo not drawn)	8	2	-1	93	71*	29*	1	0
CC(C)n1c(=S)[nH]c2scc(-c3cccs3)c2c1=O	2	-1	25	89	80*	2	14	-1
CCC(=O)Nc1ccc(C(=O)N/N=C/c2ccc([N+](=O)[O-])cc2)cc1	3	-24	1	110	-2	1	·	·
COC(=O)c1cc2occc2n1Cc1nc(-c2ccc(Cl)cc2)oc1C	3	1	4	105	1	3	·	·
CCCCCn1c(N)c(-c2nc3ccccc3o2)c2c([N+](=O)[O-])nn(CC)c(=O)c21	0	11	7	88	95*	2	2	1
CCOC(=O)/C(C#N)=C/c1cccn1-c1ccc(Cl)cc1	3	-1	18	110	-1	2	·	·
Cc1ccccc1Cn1cc(NC(=O)c2cc3nc(-c4ccco4)cc(C(F)(F)F)n3n2)cn1	-3	2	0	101	-10	3	·	·
CC(=NNC(=O)COc1cccc(C)c1)c1cccnc1	2	-1	·	101	80*	-3	1	1
SMILES	MBD2 DNA inh	SUMO1-SIM PPI	HCV NS3 hel inh	Pemphigus Ab inh	DNMT1 block	UHRF1 MBD2 ctr	DNMT1 confirm	Beacon interf
O=C(Cc1cccs1)N/N=C/C=C/c1ccco1	1	11	27	100	66*	10	0	-2
CCOC(=O)NC(=O)CSc1nc(C)cc(C)c1C#N	0	-5	1	102	9	0	·	·
O=C(COc1ccc(F)cc1)Nc1cc(S(=O)(=O)N2CCCCC2)ccc1N1CCCCC1	9	6	·	98	4	21	·	·
CS(=O)(=O)Nc1ccc(-c2ccc(/C=C3\SC(N)=NC3=O)o2)cc1	-9	-18	14	101	-2	-21	·	·
COc1ccc(N(CC(=O)NCCSCc2ccco2)S(=O)(=O)c2ccccc2)cc1	1	0	22	102	76*	2	4	5
O=c1[nH]nc(Cc2ncc(C(F)(F)F)cc2Cl)c2ccccc12	2	-1	-16	100	3	-1	·	·
CN1CCC(C)(C(=O)Nc2cccc(Oc3ccccc3)c2)C1 (stereo not drawn)	1	-3	·	·	4	-2	·	·
C=CCn1c(-c2cccn(Cc3ccc(Cl)cc3)c2=O)n[nH]c1=S	2	3	-3	103	-1	1	·	·
CC1(C(=O)NS(=O)(=O)c2ccc3c(c2)CCO3)CCN1C(=O)COc1ccc(Cl)cc1 (stereo not drawn)	-1	2	·	·	85*	4	4	6
O=C(/C=C/c1ccc(Cl)cc1Cl)N1CCN(c2ccccc2[N+](=O)[O-])CC1	-4	0	-2	120	92*	-1	1	-2
Cc1ccc(-c2nc3ccccc3o2)cc1NC(=S)NC(=O)c1cccs1	-1	1	-1	96	55*	-1	0	-2
Cc1ccc(C)c(N(Cc2cc3ccc(C)cc3[nH]c2=O)C(=O)c2ccco2)c1	-2	2	3	111	142*	3	3	2
C=C(C)[C@@H]1CCC2(C(=O)O)CC[C@]3(C)[C@H](CC[C@@H]4[C@@]5(C)CCC(=O)C(C)(C)[C@@H]5CC[C@]43C)[C@@H]12 (stereo partly drawn)	-3	2	6	101	55*	1	1	-8
c1ccc(OCCCCn2cnc3ccccc32)cc1	3	-1	-5	·	74*	1	2	5
S=c1[nH]nc(-c2cc(-c3ccccc3)n[nH]2)n1/N=C/c1c(Cl)cccc1Cl	2	18	-2	·	27	-3	·	·
